According to ChEMBL document CHEMBL1795311, “Synthesis, antiproliferative activity, and mechanism of action of a series of 2-{[(2E)-3-phenylprop-2-enoyl]amino}benzamides” (Eur J Med Chem, 2011):
The source made the active and inactive calls. The calls are words filed in the database; no cut-off is given here.

How the values were obtained:
RPMI-8226 = assay: Growth inhibition of human RPMI8226 cells after 48 hrs by SRB assay; format: functional; conditions: RPMI-8226, 48 h
Method in brief: (§1)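 NCI DTP panel cells grown in RPMI 1640 with 5% FBS and 2 mM L-glutamine, preincubated 24 h, then given five concentrations (10-fold or ½-log dilutions from DMSO stock) for 48 h at 37 °C. Cells fixed with TCA, stained with SRB, absorbance read at 515 nm, with time-zero plates as reference.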

MDA-MB-468 = assay: Growth inhibition of human MDA-MB-468 cells after 48 hrs by SRB assay; format: functional; conditions: MDA-MB-468, 48 h; method in brief: as §1
SF-539 = assay: Growth inhibition of human SF539 cells after 48 hrs by SRB assay; format: functional; conditions: SF-539, 48 h; method in brief: as §1
SK-MEL-5 = assay: Growth inhibition of human SK-MEL-5 cells after 48 hrs by SRB assay; format: functional; conditions: SK-MEL-5, 48 h
Method in brief: (§2)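 Run by the NCI Developmental Therapeutics Program: cells in RPMI 1640 with 5% FBS and 2 mM L-glutamine, plated at 5000–40,000 cells/well and grown 24 h before dosing. Drug (DMSO stock) given at five concentrations for 48 h at 37 °C, 5% CO2. Adherent cells fixed with cold TCA, stained with 0.4% SRB and read at 515 nm. GI50, TGI and LC50 taken from the time-zero, control and treated absorbances.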

HOP-92 = assay: Growth inhibition of human HOP92 cells after 48 hrs by SRB assay; format: functional; conditions: HOP-92, 48 h; method in brief: as §1
PC-3 = assay: Growth inhibition of human PC3 cells after 48 hrs by SRB assay; format: functional; conditions: PC-3, 48 h; method in brief: as §1
MDA-MB-435 = assay: Growth inhibition of human MDA-MB-435 cells after 48 hrs by SRB assay; format: functional; conditions: MDA-MB-435, 48 h; method in brief: as §1
[1] = Growth inhibition of human Hs 578T cells after 48 hrs by SRB assay; format: functional; method in brief: as §1
K562 [2] = assay: Growth inhibition of human K562 cells after 48 hrs by SRB assay; format: functional; conditions: K562, 48 h; method in brief: as §1
SN12C = assay: Growth inhibition of human SN12C cells after 48 hrs by SRB assay; format: functional; method in brief: as §2
NCI/ADR-RES = assay: Growth inhibition of human NCI/ADR-RES cells after 48 hrs by SRB assay; format: functional; method in brief: as §1
COLO 205 = assay: Growth inhibition of human COLO205 cells after 48 hrs by SRB assay; format: functional; conditions: COLO 205, 48 h; method in brief: as §1
T47D = assay: Growth inhibition of human T47D cells after 48 hrs by SRB assay; format: functional; method in brief: as §2
NCI-H23 = assay: Growth inhibition of human NCI-H23 cells after 48 hrs by SRB assay; format: functional; conditions: NCI-H23, 48 h; method in brief: as §1
K562 [3] = assay: Induction of apoptosis in human K562 cells assessed as induction in morphological alterations at 2 uM after 24 hrs ny phase contrast invertoscope; format: functional, cell-based
Method in brief: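 Living K562 cells in culture medium, exposed 24 h to 2, 5 or 10 μM or left untreated, then viewed by phase contrast invertoscope at 40× magnification for morphologic alterations.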

Mus musculus = assay: Toxicity in non-tumorated mouse at 400 mg/kg; format: organism-based; parameters: dose 400 mg/kg; conditions: in vivo
Method in brief: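 Run by the NCI in vivo toxicity assay in non-tumored mice, at a dose of 400 mg/kg.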

K562 [4] = assay: Induction of apoptosis in human K562 cells assessed as accumulation of hypodiploid nuclei after 48 hrs by FITC- conjugated annexin-V/propidium iodide based flow cytometry; format: functional, cell-based; conditions: K562, 48 h
Method in brief: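 K562 cells treated with various concentrations for 48 h. Apoptosis scored as the percentage of hypodiploid nuclei in the sub-G0–G1 peak after hypotonic propidium iodide staining (50 μg/ml in 0.1% sodium citrate, 0.03% NP-40, 30 min), measured by flow cytometry. Annexin-V-FITC/PI staining, 15 min at 20 °C, also read by flow cytometry. Mean ±SE shown.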

PtK2 [5] = assay: Binding affinity to actin in Potorous tridactylus PtK2 cells at 10 uM; format: cell-based
Method in brief: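 PtK2 (Potorous tridactylus kidney) cells treated 24 h at 37 °C, then fixed and stained by direct immunofluorescence with Cy3-anti-β-tubulin and FITC-anti-β-actin monoclonals. Microtubule and microfilament networks were examined by epifluorescence microscopy.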

K562 [6] = assay: Cell cycle distribution in human K562 cells assessed as increase in accumulation at G2/M phase at 1 to 4 uM after 24 hrs by flow cytometry; format: functional, cell-based
Method in brief: (§3)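 K562 exposed 24 h to 1, 2 or 4 μM. Washed cells resuspended in hypotonic propidium iodide (50 μg/ml in 0.1% sodium citrate plus 0.03% NP-40), incubated 30 min. DNA-content histograms acquired by flow cytometry give the G0–G1, S and G2-M fractions.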

Bos taurus [7] = species: Bos taurus; assay: Inhibition of purified bovine brain tubulin polymerization by turbidimetry
Method in brief: (§4)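 Purified bovine brain tubulin. Reaction mixtures preincubated at 30 °C without GTP, chilled on ice, then given 0.4 mM GTP at 0 °C. Temperature jumped to 30 °C and held 20 min while turbidity was followed spectrophotometrically. Maximal rate and extent of assembly compared with a control run in the same experiment. Concentrations tested up to 40 μM.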

K562 [8] = assay: Cell cycle distribution in human K562 cells assessed as decrease in accumulation at G0/G1 phase at 1 to 4 uM after 24 hrs by flow cytometry; format: functional, cell-based; method in brief: as §3
PtK2 [9] = assay: Inhibition of tubulin polymerization in Potorous tridactylus PtK2 cells assessed as microtubule disruption at 10 uM after 24 hrs by immunofluorescence microscopy; format: cell-based
Method in brief: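 PtK2 (Potorous tridactylis kidney) cells treated 24 h at 37 °C at 10 μM. Then fixed and stained directly with Cy3-anti-β-tubulin and FITC-anti-β-actin monoclonal antibodies and imaged by epifluorescence microscopy. Combretastatin A-4 (1 μM) and latrunculin A (1 μM) used as references.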

K562 [10] = assay: Cell cycle distribution in human K562 cells assessed as blocked at M phase at 1 uM after 24 hrs by ethidium bromide/acridine orange staining (reference value: 1%); format: functional
Method in brief: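 K562 exposed to 1 μM for 24 h, then stained with ethidium bromide and acridine orange. The percentage of cells arrested in mitosis was scored morphologically; untreated cells served as control.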

Bos taurus [11] = species: Bos taurus; assay: Inhibition of purified bovine brain tubulin microtubule assembly up to 40 uM; method in brief: as §4

Row | SMILES | GI50 (RPMI-8226) | GI50 (SF-539) | GI50 (SK-MEL-5) | GI50 (HOP-92) | GI50 (PC-3) | GI50 [1] | GI50 (K562 [2]) | GI50 (SN12C) | GI50 (COLO 205) | GI50 (T47D) | GI50 (NCI-H23) | further results
1 | NC(=O)c1cc(Cl)ccc1NC(=O)/C=C/c1ccccc1 | 2790 nM | 2050 nM | 373 nM | 2870 nM | 3150 nM | 2040 nM | 845 nM | 3960 nM | 1680 nM | 3360 nM | 3370 nM | GI50 (MDA-MB-468): 1170 nM; GI50 (MDA-MB-435): 492 nM; GI50 (NCI/ADR-RES): 2240 nM
2 | NC(=O)c1cc(I)ccc1NC(=O)/C=C/c1ccccc1 | 347 nM | 445 nM | 383 nM | 21200 nM | 628 nM | 375 nM | 920 nM | 635 nM | 343 nM | 857 nM | 840 nM | Activity (K562 [3]): Active; Activity (Mus musculus): Non-toxic; AC50 (K562 [4]): 3700 nM; Activity (PtK2 [5]): Active; Activity (K562 [6]): Active; Activity (Bos taurus [7]): Active; Activity (K562 [8]): Active; Activity (PtK2 [9]): Active; Activity (K562 [10]): 35%; Activity (Bos taurus [11]): inactive
